According to ChEMBL document CHEMBL1177649, “Synthesis and structure-affinity relationships of novel small molecule natural product derivatives capable of discriminating between serotonin 5-HT1A, 5-HT2A, 5-HT2C receptor subtypes” (Bioorg Med Chem, 2010):

How the values were obtained:
Assay type in all cases: cell-based
[1] = target: T1, 5-hydroxytryptamine receptor 2C (Homo sapiens, UniProt P28335); experiment: Displacement of [3H]mesulergine from human cloned 5HT2C receptor expressed in HEK293 cells after 90 mins by liquid scintillation counting
T1 sequence (P28335 whole entry): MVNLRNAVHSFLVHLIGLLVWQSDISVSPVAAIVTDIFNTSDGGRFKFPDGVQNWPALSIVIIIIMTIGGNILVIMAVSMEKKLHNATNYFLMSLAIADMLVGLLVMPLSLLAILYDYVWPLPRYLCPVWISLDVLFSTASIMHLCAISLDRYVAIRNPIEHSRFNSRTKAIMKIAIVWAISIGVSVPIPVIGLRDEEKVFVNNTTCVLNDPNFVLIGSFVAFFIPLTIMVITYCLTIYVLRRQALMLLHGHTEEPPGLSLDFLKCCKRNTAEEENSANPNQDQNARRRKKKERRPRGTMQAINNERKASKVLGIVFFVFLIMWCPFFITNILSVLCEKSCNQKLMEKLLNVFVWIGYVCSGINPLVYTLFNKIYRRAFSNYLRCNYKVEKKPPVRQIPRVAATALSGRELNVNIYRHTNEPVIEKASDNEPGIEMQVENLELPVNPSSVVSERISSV

[2] = target: T2, 5-hydroxytryptamine receptor 2A (Homo sapiens, UniProt P28223); experiment: Displacement of [3H]methylspiperone from human cloned 5HT2A receptor expressed in HEK293 cells after 90 mins by liquid scintillation counting
Method in brief: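 Nonspecific binding defined with 5 μM mianserin. Compounds in DMSO or DMSO:0.01 N HCl, non-aqueous solvent ≤1:300. Incubated ≥90 min at 25°C, then filtered. Ki from IC50 by Cheng-Prusoff, with the curve bottom fixed at zero for partial displacement. Geometric mean ± SD of 3–4 experiments in triplicate.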

[3] = target: T2, 5-hydroxytryptamine receptor 2A; experiment: Displacement of [3H]methylspiperone from human cloned 5HT2A receptor expressed in HEK293 cells at 3 uM after 90 mins by liquid scintillation counting
Method in brief: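 Crude membranes from HEK293 cells stably expressing the receptor (calcium phosphate transfection, G418-selected clones), in 50 mM Tris pH 7.4. Single-point screen: 3 mM DMSO stock diluted 1:1000. Radioligand targeted at about 500 pM, nonspecific binding defined by 5 μM mianserin. Incubated at least 90 min at 25°C, then filtered on PEI-soaked GF/C filters and washed cold. Percent specific displacement, triplicates, 3–4 experiments.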

[4] = target: T3, 5-hydroxytryptamine receptor 1A (Homo sapiens) (UniProt P08908); experiment: Displacement of [3H]MPPF from human cloned 5HT1A receptor expressed in HEK293 cells at 3 uM after 90 mins by liquid scintillation counting
T3 sequence (whole entry): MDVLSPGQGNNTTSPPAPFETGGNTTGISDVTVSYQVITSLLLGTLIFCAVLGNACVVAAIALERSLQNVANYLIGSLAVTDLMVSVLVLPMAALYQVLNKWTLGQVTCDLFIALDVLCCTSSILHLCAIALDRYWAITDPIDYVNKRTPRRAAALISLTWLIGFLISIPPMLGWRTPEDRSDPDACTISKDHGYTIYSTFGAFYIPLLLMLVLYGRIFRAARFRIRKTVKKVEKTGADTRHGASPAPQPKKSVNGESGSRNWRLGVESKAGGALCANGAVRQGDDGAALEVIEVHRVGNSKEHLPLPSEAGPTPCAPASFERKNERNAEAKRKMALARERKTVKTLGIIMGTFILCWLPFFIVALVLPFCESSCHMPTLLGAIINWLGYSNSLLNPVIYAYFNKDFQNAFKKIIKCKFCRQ
Method in brief: (§1)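 Crude membranes from HEK293 cells stably expressing the receptor (G418 selection) in 50 mM Tris, pH 7.4. Radioligand targeted at ~500 pM. Compound added from a 3 mM DMSO stock diluted 1:1000. Nonspecific binding defined with 5 μM NAN-190 (5-HT1A) or 5 μM mianserin (5-HT2C). Incubated ≥90 min at 25°C, then filtered through PEI-soaked GF/C filters. Percent displacement of specific binding; triplicates, 3–4 experiments.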

[5] = target: T4, 5-hydroxytryptamine receptor 2C (Homo sapiens) (UniProt P28335); experiment: Displacement of [3H]mesulergine from human cloned 5HT2C receptor expressed in HEK293 cells at 3 uM after 90 mins by liquid scintillation counting; method in brief: as §1
T4 sequence (whole entry): T1 sequence (P28335 whole entry)

T2 sequence (P28223 whole entry): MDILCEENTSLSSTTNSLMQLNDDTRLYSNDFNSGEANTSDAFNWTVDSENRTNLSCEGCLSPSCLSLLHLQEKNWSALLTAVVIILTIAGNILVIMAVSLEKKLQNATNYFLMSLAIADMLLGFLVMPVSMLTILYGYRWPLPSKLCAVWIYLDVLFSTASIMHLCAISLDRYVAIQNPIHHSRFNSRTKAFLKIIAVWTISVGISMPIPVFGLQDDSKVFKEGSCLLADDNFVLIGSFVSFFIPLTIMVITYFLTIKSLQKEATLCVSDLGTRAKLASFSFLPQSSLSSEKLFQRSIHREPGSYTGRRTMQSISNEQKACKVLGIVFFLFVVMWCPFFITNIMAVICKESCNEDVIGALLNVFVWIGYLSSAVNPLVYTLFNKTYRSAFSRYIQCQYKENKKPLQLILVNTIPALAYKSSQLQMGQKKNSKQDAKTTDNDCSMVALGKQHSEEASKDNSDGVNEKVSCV

Row | Structure (SMILES) | Ki [1] | Ki [2] | Activity [3] | Activity [4] | Activity [5]
1 | O=C(Nc1cccnc1)N1CCc2cc(I)c(Cl)cc21 | 0.0032 µM |  |  |  | 
2 | O=C(Nc1cccnc1)N1CCc2ccccc21 |  | > 10 µM |  |  | 
3 | CCN1C(=N)N(C)/C(=C/c2c[nH]c3cc(Br)ccc23)C1=O |  |  | 0% | 0% | 49%
4 | CN1C(=N)N(C)/C(=C/c2c[nH]c3cc(F)ccc23)C1=O |  | 0.235 µM | 79% | 2% | 0%
5 | CCN1C(=N)N(C)/C(=C\c2c[nH]c3ccc(Br)cc23)C1=O |  |  | 9% | 0% | 18%
6 | CN1C(=N)N(C)/C(=C/c2c[nH]c3cc(Br)ccc23)C1=O | 2.2 µM |  |  |  | 
7 | CN1C(=N)NC(=O)/C1=C\c1c[nH]c2ccc(F)cc12 |  |  | 0% | 0% | 19%
8 | CN1C(=N)NC(=O)/C1=C\c1c[nH]c2cc(Cl)c(Cl)cc12 |  |  | 0% | 4% | 10%
9 | Cc1ncccc1Oc1ccc(NC(=O)N2CCc3cc(Br)ccc32)cn1 | 0.0032 µM | 3.98 µM |  |  | 
10 | CN1C(=N)NC(=O)/C1=C\c1c[nH]c2cc(F)ccc12 |  |  | 6% | 0% | 1%
11 | Cc1ncccc1Oc1ccc(NC(=O)N2CCc3cc(I)ccc32)cn1 | 0.0032 µM |  |  |  | 
12 | CN1C(=N)N(C)/C(=C/c2c[nH]c3cc(Cl)ccc23)C1=O | 0.166 µM |  | 0% | 3% | 49%
13 | CN1C(=N)N(C)/C(=C/c2c[nH]c3ccc(Cl)cc23)C1=O |  |  | 22% | 9% | 43%
14 | CN1C(=N)NC(=O)/C1=C\c1c[nH]c2cc(Cl)ccc12 |  |  | 0% | 1% | 0%
15 | CN1C(=N)NC(=O)/C1=C\c1c[nH]c2ccccc12 |  |  | 0% | 0% | 6%
16 | CN1C(=N)N(C)/C(=C/c2c[nH]c3ccc(F)cc23)C1=O |  |  | 10% | 4% | 0%
17 | Cc1cc2c(cc1I)N(C(=O)Nc1cccnc1)CC2 | 0.0032 µM |  |  |  | 
18 | CN1C(=N)N(C)/C(=C/c2c[nH]c3cc(Cl)c(Cl)cc23)C1=O | 0.046 µM |  | 12% | 0% | 79%
19 | CCN1C(=N)N(C)/C(=C\c2c[nH]c3ccc(I)cc23)C1=O |  |  | 35% | 15% | 46%
20 | CN1C(=N)N(C)/C(=C/c2c[nH]c3ccc(Br)cc23)C1=O |  |  | 37% | 18% | 64%
21 | CN1C(=N)NC(=O)/C1=C\c1c[nH]c2ccc(Cl)cc12 |  |  | 9% | 9% | 0%
22 | CN1C(=N)NC(=O)/C1=C\c1c[nH]c2ccc(Br)cc12 |  |  | 0% | 6% | 0%
